The values that follow come from PMC4515944 (Planta medica, 2015).

In general, IC50 refers to the midpoint of a concentration-inhibition curve. The term Km denotes the concentration of substrate that gives half-maximal velocity.

Test [1] concerns the target Collagenase type V from Clostridium histolyticum. Nature of the test: Collagenase inhibition assay. The class given is biochemical. To be noted: for IC50: incubation 37°C 10 min, reaction monitored 30 min; for inhibition rate: initial concentration 50 μg/mL. A digest of the protocol:
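Clostridium histolyticum collagenase (100 μg/mL initial) in 10 mM Tris-HCl pH 7.3 preincubated 10 min with test compound (1% DMSO final). MCA-Pro-Leu-Ala-Nva-DNP-Dap-Ala-Arg-NH2 (55.55 μg/mL initial) then added. Fluorescence ex 320/em 400 nm read at endpoint, or every 5 min over 30 min for AUC. Serial dilutions in triplicate, blank per concentration, % inhibition versus buffer control. Km by Lineweaver-Burk, substrate 4.17–166.67 μg/mL initial.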

The target of test [2] is collagenase. To be noted: cited from earlier work.

≈ marks a conversion by molar mass, not a printed value. Where two headings read alike, the source gives them in different places.

Consider `c1cnc2c(c1)ccc1cccnc12` [1,10-phenanthroline], for which the IC50 in test [1] (final concentration) came out at 42.86 µg/mL; in test [1] (mean ± SD (n=3)) it was 238 ± 3.4 µM. Moreover, the “IC50 described in literature” value in test [2] (ref [16]) was 70.4 µg/mL (≈ 391 µM).
As for `O=C(O[C@@H]1Cc2c(O)cc(O)cc2O[C@@H]1c1cc(O)c(O)c(O)c1)c1cc(O)c(O)c(O)c1` [epigallocatechingallate], the IC50 in test [2] (ref [15]) is 114 µg/mL (≈ 249 µM).
Consider `COC1=C(NCC(=O)O)CC(O)(CO)CC1=N` (stereo not shown) [palythine], for which the figures for the IC50 in test [1] (final concentration) and in test [1] (mean ± SD (n=3)) were 38.82 µg/mL and 159 ± 3.2 µM, respectively.
Regarding `CC(C)C[C@H](NP(=O)(O)O[C@@H]1O[C@@H](C)[C@H](O)[C@@H](O)[C@H]1O)C(=O)N[C@@H](Cc1c[nH]c2ccccc12)C(=O)O` [phosphoramidon], in test [1] (AUC 0-30 min, n=3), the “IC50, kinetic reading mode (AUC)” value is on record as 11.95 μg/mL ± 1.28. In addition, the “IC50, endpoint reading mode” value in test [1] (endpoint reading at 30 min, n=3) is 11.07 μg/mL ± 0.95. This compound also came in with an IC50 in test [1] (mean ± SD (n=3)) of 18.8 ± 1.6 µM. The inhibition rate stood at 53.4% in test [1] (reaction temperature 30°C), 53.4% in test [1] (reaction temperature 37°C) and 49.1% in test [1] (room temperature (RT)).
Take `COC1=C(NCC(=O)O)CC(O)(CO)CC1=N[C@H](C(=O)O)[C@@H](C)O` (stereo partly shown) [porphyra]: the IC50 in test [1] (final concentration) worked out at 37.73 µg/mL; in test [1] (mean ± SD (n=3)), 106 ± 2.3 µM.
For the compound `COC1=C(NCC(=O)O)C[C@@](O)(CO)C/C1=N\[C@@H](CO)C(=O)O` [shinorine], the 50% inhibitory concentration (IC50) stood at 34.42 µg/mL in test [1] (final concentration) and 104 ± 3.7 µM in test [1] (mean ± SD (n=3)).
Consider “MCA-Pro-Leu-Ala-Nva-DNP-Dap-Ala-Arg-NH2 [MMP-2 fluorogenic substrate]”, for which, in test [1] (Lineweaver Burk plot, enzyme 100 μg/mL (initial)), the “maximum velocity (Vmax)” value turned out to be 212.76 µmol/min. Further, the Km in test [1] (read-out: Km (final), Lineweaver Burk plot, final concentration) amounted to 12.9 µM; in test [1] (read-out: Michaelis Menten constant (Km), Lineweaver Burk plot, enzyme 100 μg/mL (initial), initial substrate concentration) it was 51.7 µM.
